Experimental data published in ChEMBL document CHEMBL3797076, “5-HT2 receptor affinity, docking studies and pharmacological evaluation of a series of 1,3-disubstituted thiourea derivatives” (Eur J Med Chem, 2016).
The source made the active and inactive calls. No cut-off for these calls is given here.

Key:
[1] = molecular target: 5-hydroxytryptamine receptor 2A (Rattus norvegicus, UniProt P14842); assay: Displacement of [3H]ketanserin from 5HT2A receptor in Sprague-Dawley rat brain cortex incubated for 15 mins
In short: (§1)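 Rat frontal cortex homogenized in 50 mM Tris-HCl, 0.5 mM EDTA, 10 mM MgCl2, pH 7.4, washed, resuspended with 0.1% ascorbate and pargyline. Triplicates: 5-HT2A used 0.4 nM [3H]ketanserin, cinanserin for nonspecific binding; 5-HT2C used 1 nM [3H]mesulergine, mianserin nonspecific, 100 nM spiperone added. 15 min at 37 C, glass-fiber filtration.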

[2] = molecular target: T1, 5-hydroxytryptamine receptor 2C (Rattus norvegicus, UniProt P08909); assay: Displacement of [3H]mesulergine from 5HT2C receptor in Sprague-Dawley rat brain cortex incubated for 15 mins; in short: as §1
T1 sequence (P08909 whole entry): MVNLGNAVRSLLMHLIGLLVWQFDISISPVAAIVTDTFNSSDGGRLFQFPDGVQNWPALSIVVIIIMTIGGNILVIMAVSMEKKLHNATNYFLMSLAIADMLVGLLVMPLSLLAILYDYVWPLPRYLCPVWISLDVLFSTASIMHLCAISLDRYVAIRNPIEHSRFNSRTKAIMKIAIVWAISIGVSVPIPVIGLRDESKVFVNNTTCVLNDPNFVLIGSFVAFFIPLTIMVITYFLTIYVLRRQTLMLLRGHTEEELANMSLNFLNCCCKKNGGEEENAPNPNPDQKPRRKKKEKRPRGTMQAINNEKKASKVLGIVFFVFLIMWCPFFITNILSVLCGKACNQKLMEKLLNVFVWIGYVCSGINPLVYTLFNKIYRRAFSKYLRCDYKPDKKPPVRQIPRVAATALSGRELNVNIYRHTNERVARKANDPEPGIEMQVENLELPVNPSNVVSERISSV

Mus musculus [3] = assay: Inhibition of amphetamine-induced hyperlocomotion in Albino Swiss mouse at 0.1 ED50, ip administered 60 mins prior to test measured for 30 mins by photoresistor actometer analysis; format: functional
In short: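 Single male Albino Swiss mice; compound i.p. 60 min and amphetamine 5 mg/kg s.c. 30 min before test. Photoresistor actometers (circular cage, two light beams) counted beam crossings over 30 min; mean ± SEM, Dunnett's test vs control.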

Mus musculus [4] = assay: Neurotoxicity in Albino Swiss mouse assessed as induction of myorelaxation at 0.0125 to 0.1 ED50, ip after 60 mins by chimney test; format: toxicity, organism-based; conditions: in vivo, 1 h
Mus musculus [5] = assay: Neurotoxicity in Albino Swiss mouse assessed as induction of myorelaxation at 0.0125 to 0.1 ED50, ip after 60 mins by rotarod test; format: toxicity, organism-based; conditions: in vivo, 1 h
Mus musculus [6] = assay: Neurotoxicity in Albino Swiss mouse assessed as impairment in motor coordination at 0.0125 to 0.1 ED50, ip after 60 mins by chimney test; format: toxicity, organism-based; conditions: in vivo, 1 h
Mus musculus [7] = assay: Neurotoxicity in Albino Swiss mouse assessed as impairment in motor coordination at 0.0125 to 0.1 ED50, ip after 60 mins by rotarod test; format: toxicity, organism-based; conditions: in vivo, 1 h
Mus musculus [8] = assay: Toxicity in ip dosed Albino Swiss mouse assessed as loss of righting reflex administered 60 mins before test measured up to 48 hrs; format: organism-based; conditions: in vivo
In short: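 Acute toxicity in male Albino Swiss mice by Litchfield-Wilcoxon method: ED50 for loss of righting reflex after i.p. dosing, observed at 15, 30, 60, 180 min and 24, 48 h.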

Mus musculus [9] = assay: Toxicity in Albino Swiss mouse assessed as inhibition of spontaneous locomotor activity at 0.1 ED50, ip administered 60 mins before test measured for 30 mins by photoresistor actometer analysis; format: organism-based; conditions: in vivo, 0.5 h
In short: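 Spontaneous locomotion of single male Albino Swiss mice recorded in two-beam photoresistor actometers as beam crossings for 30 min, beginning 60 min after i.p. compound (suspension in 0.5% methylcellulose).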

Mus musculus [10] = assay: Inhibition of 5-HTP-induced head twitch response in Albino Swiss mouse at 0.1 ED50, ip administered 60 mins before 5-HTP injection relative to untreated control; format: functional
In short: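 Male Albino Swiss mice given compound i.p. (0.1 ED50, 0.5% methylcellulose) 60 min before the test; L-5-HTP 230 mg/kg i.p. injected immediately before. Head twitches counted; mean ± SEM, Dunnett's test vs control.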

Mus musculus [11] = assay: Inhibition of (+/-)DOI-induced head twitch response in Albino Swiss mouse at 28.6 mg/kg, ip administered 60 mins before (+/-)DOI injection measured for 20 mins relative to untreated control; format: functional
In short: (§2)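 Male Albino Swiss mice; compounds suspended in 0.5% methylcellulose, injected i.p. 60 min before (±)DOI 2.5 mg/kg i.p.; head twitches counted over 20 min. Mean ± SEM, percent reduction versus DOI-treated group; one-way ANOVA with Bonferroni post hoc test.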

Mus musculus [12] = assay: Inhibition of (+/-)DOI-induced head twitch response in ip dosed Albino Swiss mouse administered 60 mins before (+/-)DOI injection measured for 20 mins; format: functional, organism-based; in short: as §2
Mus musculus [13] = assay: Anticonvulsant activity in Albino Swiss mouse assessed as protection against pentetrazol-induced clonic seizure at 0.1 ED50, ip administered 60 mins prior to test relative to untreated control; format: functional
In short: (§3)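 Male Albino Swiss mice (18-30 g); compound given i.p. as suspension in 0.5% methylcellulose 60 min before test; pentylenetetrazole 110 mg/kg s.c. Scored as number of mice with clonic seizures, tonic convulsions and deaths per animals tested; Fisher's exact test vs solvent control.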

Mus musculus [14] = assay: Increase in body temperature in Albino Swiss mouse at 0.1 ED50, ip administered 60 mins before test measured 30 to 180 mins post dose; format: functional, organism-based
In short: (§4)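 Normothermic male Albino Swiss mice; rectal temperature by thermistor thermometer. Baseline taken as mean of readings at 60 and 30 min before dosing; i.p. dose (0.1 ED50, 0.5% methylcellulose vehicle) then readings at 30, 60, 90, 120 min (to 180 min for some). Change = final minus initial; Bonferroni post hoc test.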

Mus musculus [15] = assay: Inhibition of 5-HTP-induced head twitch response in ddY mouse at >=1 mg/kg, po administered 1 hr before 5-HTP injection measured after 30 mins relative to untreated control; format: functional
Mus musculus [16] = assay: Antinociceptive activity in Albino Swiss mouse assessed as inhibition of acetic acid-induced writhing response at 0.1 ED50, ip administered 60 mins prior to test measured for 10 mins; format: functional, organism-based
In short: (§5)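 Male Albino Swiss mice, i.p. dosing in 0.5% methylcellulose 60 min beforehand; 0.6% acetic acid injected i.p., writhing episodes counted for 10 min beginning 5 min after acid. Mean ± SEM; one-way ANOVA with Dunnett's test vs control.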

Mus musculus [17] = assay: Antinociceptive activity in Albino Swiss mouse assessed as inhibition of acetic acid-induced writhing response at 0.025 to 0.05 ED50, ip administered 60 mins prior to test measured for 10 mins; format: functional, organism-based; in short: as §5
Mus musculus [18] = assay: Antinociceptive activity in Albino Swiss mouse assessed as inhibition of acetic acid-induced writhing response at 0.05 ED50, ip administered 60 mins prior to test measured for 10 mins in presence of opioid receptor antagonist naloxone; format: functional, organism-based
Mus musculus [19] = assay: Anticonvulsant activity in Albino Swiss mouse assessed as protection against pentetrazol-induced tonic seizure at 0.1 ED50, ip administered 60 mins prior to test relative to untreated control; format: functional; in short: as §3
Mus musculus [20] = assay: Protection against pentetrazol-induced mortality in Albino Swiss mouse at 0.1 ED50, ip administered 60 mins prior to test relative to untreated control; format: functional
In short: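 Male Albino Swiss mice (18–30 g). Compound given i.p. as suspension in 0.5% methylcellulose (10 mL/kg), 60 min before test; controls got vehicle. Dose expressed as fraction of ED50 (loss of righting reflex within 48 h). Convulsions induced by pentylenetetrazole 110 mg/kg s.c.; dead animals counted per group (n=10; control n=16). Significance vs control by Fisher's exact test.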

Mus musculus [21] = assay: Anticonvulsant activity in Albino Swiss mouse assessed as protection against pentetrazol-induced clonic seizure at 0.05 ED50, ip administered 60 mins prior to test relative to untreated control; format: functional, organism-based; in short: as §3
Mus musculus [22] = assay: Effect on body temperature in Albino Swiss mouse at 0.1 ED50, ip administered 60 mins before test measured 30 to 180 mins post dose; format: functional, organism-based; in short: as §4
Mus musculus [23] = assay: Increase in body temperature in Albino Swiss mouse at 0.1 ED50, ip administered 60 mins before test measured 30 to 90 mins post dose; format: functional, organism-based; in short: as §4
Mus musculus [24] = assay: Decrease in body temperature in Albino Swiss mouse at 0.1 ED50, ip administered 60 mins before test measured 30 to 120 mins post dose; format: functional, organism-based; in short: as §4

5-hydroxytryptamine receptor 2A, sequence (P14842 whole entry): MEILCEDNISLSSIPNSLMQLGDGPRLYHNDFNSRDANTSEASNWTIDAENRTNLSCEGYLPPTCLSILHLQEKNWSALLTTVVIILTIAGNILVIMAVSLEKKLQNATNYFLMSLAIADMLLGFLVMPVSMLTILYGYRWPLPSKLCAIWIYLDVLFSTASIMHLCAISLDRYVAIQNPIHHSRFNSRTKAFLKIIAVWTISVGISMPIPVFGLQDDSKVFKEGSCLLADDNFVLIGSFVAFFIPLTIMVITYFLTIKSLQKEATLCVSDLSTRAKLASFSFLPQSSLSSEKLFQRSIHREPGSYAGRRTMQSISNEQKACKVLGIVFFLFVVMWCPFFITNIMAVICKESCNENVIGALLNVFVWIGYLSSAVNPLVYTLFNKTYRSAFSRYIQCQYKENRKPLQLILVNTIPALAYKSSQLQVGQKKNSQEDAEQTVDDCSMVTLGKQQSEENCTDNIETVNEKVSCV

Row | Ki [1] [µM] | Ki [2] [µM] | SMILES | inhibition (INH) (Mus musculus [3]) [%] | Activity (Mus musculus [4]) | Activity (Mus musculus [5]) | Activity (Mus musculus [6]) | Activity (Mus musculus [7]) | ED50 (Mus musculus [8]) [mg/kg] | Activity (Mus musculus [9]) | inhibition (Mus musculus [10]) | Activity (Mus musculus [13]) | inhibition (Mus musculus [16]) | inhibition (Mus musculus [17]) | inhibition (Mus musculus [18]) | inhibition (Mus musculus [3]) | also measured
1 | 4.3e-05 | > 10 | Fc1ccc(NC(=S)Nc2cccc(C(F)(F)F)c2)cc1Cl | 47.3 | Non-toxic | Non-toxic | Non-toxic | Non-toxic | 286.2 | Non-toxic | inactive | inactive |  |  |  |  | inhibition in vivo at 28.6 mg/kg (Mus musculus [11]): 51.6%; inhibition (Mus musculus [12]): Dose-dependent effect; Activity (Mus musculus [14]): Active
2 | > 10 | > 10 | O=[N+]([O-])c1cc(NC(=S)Nc2ccccc2Cl)ccc1Cl |  |  |  |  |  |  | Non-toxic |  |  |  |  |  |  | 
3 | > 10 | > 10 | COc1ccc(NC(=S)Nc2cccc(C(F)(F)F)c2)cc1 |  | Non-toxic | Non-toxic | Non-toxic | Non-toxic | 771.4 | Non-toxic | inactive | inactive |  |  |  | Active | Activity (Mus musculus [23]): Active

Further lines, the molecule ahead of its results:

Row | SMILES | Ki [1] [µM] | Ki [2] [µM] | inhibition (INH) (Mus musculus [3]) [%] | Activity (Mus musculus [4]) | Activity (Mus musculus [5]) | Activity (Mus musculus [6]) | Activity (Mus musculus [7]) | ED50 (Mus musculus [8]) [mg/kg] | Activity (Mus musculus [9]) | inhibition (Mus musculus [10]) | Activity (Mus musculus [13]) | inhibition (Mus musculus [16]) | inhibition (Mus musculus [17]) | inhibition (Mus musculus [18]) | inhibition (Mus musculus [3]) | also measured
4 | Cc1nc2sccn2c(=O)c1CCN1CCC(=C(c2ccc(F)cc2)c2ccc(F)cc2)CC1 [RITANSERIN] |  |  |  |  |  |  |  |  |  |  |  |  |  |  |  | inhibition (INH) (Mus musculus [15]): >80%
5 | FC(F)(F)c1cccc(NC(=S)NCCc2ccccc2)c1 | > 10 | > 10 | 42.48 | Non-toxic | Non-toxic | Non-toxic | Non-toxic | 709.6 | Non-toxic | inactive |  | Active | Active | Active |  | Activity (Mus musculus [19]): 46.66%; Activity (Mus musculus [20]): 48.33%; Activity (Mus musculus [21]): inactive; Activity (Mus musculus [22]): inactive
6 | CC(NC(=S)Nc1ccc(Cl)c([N+](=O)[O-])c1)c1ccccc1 (configuration not stated) | > 10 | > 10 |  | Non-toxic | Non-toxic | Non-toxic | Non-toxic | 1031.3 | Non-toxic |  | inactive | Active | Active | Active | inactive | inhibition (INH) (Mus musculus [10]): 89%; Activity (Mus musculus [24]): Active
